# DENV2 CPE – inhibitors of DENV2 cytopathic effect, primary screen, cell-based, plate reader, single concentration; DENV2-infected cells, cytopathic effect rescue; CPE inhibition, % at 9.99 µM; 350,000 tested, 1.7% active; AID 651640, 2012; in the data active = CPE inhibition above about 20%, passing the limit was not always enough; inconclusive = no clear call, values can overlap the other calls; tested in BHK-21 cells;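 also: 0% = median of neutral control wells and 100% = median of positive control wells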
# miR-122 sensor – miR-122 Renilla sensor signal increase in Huh7, primary screen, miR-122 inhibitor project, cell-based, single point, plate reader | activation (reporter increase), % at 12.5 µM | 340,000 tested, 0.3% active | Huh7 miR-122 Renilla luciferase sensor, 48 h; neutral wells = 0, positive control = 100;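 active = mean replicate activation score at least 90 and every replicate individually at or above 90; inconclusive = only one of the two criteria met; inactive = neither criterion met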;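 also: higher luciferase means less miR-122 activity so hits act as miR-122 inhibitors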
# E-selectin induc – E-selectin induction in HUVECs, primary screen, imaging, HUVEC, immunofluorescence imaging, single point. P16581. normalized: neutral wells 0, TNF-alpha wells 100. activation, % at 7.58 µM. 260,000 tested, 0.37% active. AID 686992, 2013;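 active = mean E-selectin-positive cell signal at least 10% of the positive control, reached in at least 60% of replicates, without over 20% cell loss; inconclusive = no rule given, readout overlaps actives, possibly toxicity-flagged; inactive = the rest, including those meeting only one limit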
# Target sequence (P16581 whole entry, looked up): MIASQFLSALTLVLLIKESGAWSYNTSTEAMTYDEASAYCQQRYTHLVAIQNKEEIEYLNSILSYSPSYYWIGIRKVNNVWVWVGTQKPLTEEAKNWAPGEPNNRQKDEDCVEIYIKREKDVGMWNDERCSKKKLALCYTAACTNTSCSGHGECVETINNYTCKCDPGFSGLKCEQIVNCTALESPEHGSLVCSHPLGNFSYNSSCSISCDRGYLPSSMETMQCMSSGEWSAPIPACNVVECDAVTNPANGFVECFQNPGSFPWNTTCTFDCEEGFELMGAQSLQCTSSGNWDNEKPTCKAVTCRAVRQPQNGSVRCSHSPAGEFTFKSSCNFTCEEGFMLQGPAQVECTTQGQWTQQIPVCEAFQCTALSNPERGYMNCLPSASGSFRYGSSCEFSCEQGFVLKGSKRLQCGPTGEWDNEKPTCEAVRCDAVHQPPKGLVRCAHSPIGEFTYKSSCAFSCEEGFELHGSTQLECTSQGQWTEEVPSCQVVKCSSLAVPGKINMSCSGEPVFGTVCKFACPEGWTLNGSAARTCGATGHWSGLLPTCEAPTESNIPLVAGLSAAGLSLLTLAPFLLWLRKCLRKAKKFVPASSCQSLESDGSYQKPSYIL
#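 assay system = HUVEC, human umbilical vein endothelial cells | input = 3,000 HUVEC seeded per well | medium = EGM-2 growth medium on 0.1% gelatin-coated wells | dosing = one compound dose added by pin transfer | signal = immunofluorescence imaging | read-out basis = % PE-positive cells | control set = TNF-alpha, DMSO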
# Cneo AK release – Cryptococcus neoformans cell lysis inducers, primary screen, AK release luminescence, single concentration; AID 651654, 2012; 360,000 tested, 0.2% active; lysis activity, % at 15 µM; C. neoformans lysis, adenylate kinase release luminescence, 4 h; normalised: neutral wells 0, clomiphene wells 100;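 active = mean lysis activity across replicates of at least 80%, whatever share of replicates individually reach that level; inactive = mean lysis activity below 80%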
#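 Assay system: C. neoformans cells. Amount: yeast cell density of 5 × 10^6 cells/mL. Technique: AK luminescence. Buffer or medium: YPD. Times: static 4 h at 37 °C with compound, 1 h detection. Dosing: single-point compound dose. Read-out: lysis from increased AK signal.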
# Ecoli rRNA inh – reduced GFP signal of wild-type E. coli, primary screen, bacterial rRNA inhibitor project, GFP/RFP fluorescence, OD600, single point | GFP signal change (wild-type ribosome), % (no concentration beside the values) | 350,000 tested, 1.6% active | E. coli WT GFP vs humanized-ribosome RFP mutants, 24 h; hits give low values; DMSO median 0, no signal -100;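 active = significant combined selectivity score with lowered wild-type GFP, culture density cut under 30%, mutant RFP and density less affected; inactive = any of these conditions unmet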
# * = called active by the depositor; ? = inconclusive; . = no result shown; [ ] = another dose, or the depositor's remark. The list is not random: actives were taken first. Their share in the collection is about 3.1%.
SMILES,DENV2 CPE,miR-122 sensor,E-selectin induc,Cneo AK release,Ecoli rRNA inh
O=[N+]([O-])c1cccc(COc2ccccc2CN2CCCC2)c1,58*,3,0,2,-14
CO[C@H]1CN(C)C(=O)c2ccc(NS(C)(=O)=O)cc2OC[C@H](C)N(C(=O)C2CCCC2)C[C@@H]1C,-5,0[16.7 µM],0,45,3
Cc1noc(C)c1S(=O)(=O)N(C)C[C@H]1OCCCC[C@H](C)Oc2ccc(NS(=O)(=O)c3ccc(Cl)cc3)cc2C(=O)N([C@@H](C)CO)C[C@@H]1C,14,-7[16.7 µM],0,2,1
O=C(Nc1ccc(-c2nc3ccccc3[nH]2)cc1)c1ccco1,.,-4,.,-9,.
CC1CN(C(=O)/C=C/c2ccc([N+](=O)[O-])s2)CC(C)O1 (centres undefined),-5,.,.,.,1
COc1ccc(C(O)(CCC(C)C)C(CN2CCOCC2)c2ccccc2)cc1 (centres undefined),-4,-10,0,0,-2
COc1ccc(NC(=O)N(C)C[C@@H]2Oc3ncc(C#CC(C)C)cc3C(=O)N([C@@H](C)CO)C[C@@H]2C)cc1,53*,-3[16.7 µM],0,3,-2
C=CCOC(=O)C1=C[C@@H](C2CCCCC2)C[C@@H](OCc2ccc(CO)cc2)O1,48*,.,0,1,.
O=[N+]([O-])c1ccc(NN=Cc2ccccc2O)nc1,19,-5,.,8,-30
Cc1ccccc1-c1ccc([C@@H]2[C@@H](CO)N3CCCCN(CC4CC4)C[C@H]23)cc1,52*,6[16.7 µM],0,50,3
COc1cccc(-c2cnc3c(c2)C(=O)N([C@@H](C)CO)C[C@H](C)[C@H](CN(C)Cc2ccc(F)cc2)O3)c1,15,-4[16.7 µM],0,-4,0
O=C(C1CCCC1)N1CC(=O)N2[C@H](CO)[C@@H](c3ccc(C#Cc4cccc(F)c4)cc3)[C@@H]2C1,4,.,0,.,-43
COc1ccc2c3c([nH]c2c1)[C@@H](CO)N(C(=O)Nc1c(C)noc1C)CC31CN(CC2CC2)C1,.,.,.,.,3
COc1ccc2c3c([nH]c2c1)[C@H](CO)N(C(=O)c1cccnc1)CC31CCN(C(=O)NC(C)C)CC1,-8,.,0,.,2
CCCN1CCC(=O)N([C@H](COc2ccccc2)Cc2ccccc2)CC1,-3,1,0,-2,4
O=C(CNc1cccc(S(=O)(=O)N2CCOCC2)c1)Nc1cccc(Br)c1,27*,28,0,0,-13
COc1ccc(S(=O)(=O)Nc2ccc3c(c2)C(=O)N([C@@H](C)CO)C[C@@H](C)[C@H](CN(C)C(=O)NC2CCCCC2)OCCCC[C@@H](C)O3)cc1,1,-7[16.7 µM],.,1,1
CCOc1ccc(NC(=S)N2CCN(C/C=C/c3ccccc3)CC2)cc1,.,.,.,.,-28*
COCCNC(=S)N(CCc1c(C)[nH]c2ccc(Cl)cc12)Cc1cccs1,-3,13,5,-1,-22*
C[C@H](CO)N1C[C@H](C)[C@@H](CN(C)Cc2ccc(-c3ccccc3)cc2)Oc2ccc(NC(=O)Nc3cccc4ccccc34)cc2CC1=O,.,.,1,.,5
O=C(NCC[C@@H]1CC[C@@H](NS(=O)(=O)c2ccc(Cl)cc2)[C@@H](CO)O1)Nc1ccc(F)cc1,33*,.,-1,.,-2
CC(C)NC(=O)Nc1ccc2c(c1)C(=O)N([C@H](C)CO)C[C@@H](C)[C@@H](CN(C)Cc1ccc(C(=O)O)cc1)OCCCC[C@H](C)O2,39*,0[16.7 µM],1,-1,4
COc1ccc(S(=O)(=O)N(C)C[C@@H]2OCCCC[C@@H](C)Oc3ccc(NC(=O)CCC(F)(F)F)cc3C(=O)N([C@@H](C)CO)C[C@@H]2C)cc1,-15,5[16.7 µM],0,48,2
O=C(C[C@H]1CC[C@@H](NC(=O)c2cccnc2)[C@H](CO)O1)NCc1ccncn1,0,.,0,-3,2
O=C(C[C@H]1C[C@@H]2c3cc(NC(=O)C4CCC4)ccc3O[C@@H]2[C@H](CO)O1)NCc1ccccc1,23*,-3[16.7 µM],-1,0,0
SMILES,DENV2 CPE,miR-122 sensor,E-selectin induc,Cneo AK release,Ecoli rRNA inh
O=C(CSc1nc2ccc([N+](=O)[O-])cc2[nH]1)NCCc1ccccc1,-6,1,.,.,-28*
CC1(c2nnnn2Cc2ccccc2)CCC(=O)N1CCOc1ccccc1 (centres undefined),92*,.,0,.,2
CC(=O)N(C)C[C@H]1Oc2cc(C3=CCCCC3)ccc2S(=O)(=O)N([C@H](C)CO)C[C@H]1C,.,-4[16.7 µM],0,.,-2
c1ccc(Cc2cnc(N3CCN(Cc4cccc(-c5ccsc5)n4)CC3)nc2)cc1,-4,.,0,.,-36*
Cc1cc(=O)oc2c3c(cc(OCC(=O)NC(Cc4ccc(Cl)cc4)C(=O)O)c12)OC(C)(C)CC3 (centres undefined),?,-20,.,3,-38*
O=C(c1cc(-c2ccc(Br)cc2)nc2ccccc12)N1CCC1,-4,41,1,-7,-25*
CNCCC=C1c2ccccc2C=Cc2ccccc21,2,-8,-3,0,.
C[C@H]1CN([C@@H](C)CO)C(=O)c2cc(NS(=O)(=O)c3cccs3)ccc2O[C@@H]1CN(C)S(C)(=O)=O,6,-9[16.7 µM],-2,-3,0
CCCN1CCN(C(=O)c2ccc(CS(=O)c3ccc(Cl)cc3)o2)CC1 (centres undefined),-2,3,49*,2,7
Cc1cccc2c1NC1(CCCC1)CC2C (centres undefined),-14,0,188*,1,-1
CO[C@H]1CN(C)C(=O)c2cc(NC(=O)Nc3ccc(C(F)(F)F)cc3)ccc2OC[C@H](C)NC[C@@H]1C,-6,.,0,2,-31
C=CCn1c(O)c(C2=c3ccccc3=NC2=O)sc1=Nc1ccc(O)cc1,5,-8,2,6,-8.0*
O=C(Cc1ccccn1)c1ccccc1,50*,.,0,0,5
C[C@H](CO)N1C[C@H](C)[C@H](CN(C)Cc2ccncc2)Oc2c(NC(=O)Nc3ccc(F)cc3)cccc2C1=O,-1,4[16.7 µM],105*,-4,5
O=C(COC(=O)c1n[nH]c2ccccc12)c1cccc(Br)c1,10,5,3,7,-38*
CCc1cccc(NS(=O)(=O)c2ccc3c(c2)oc(=O)n3C)c1,.,51,.,1,.

# Bioassay records as filed in PubChem.
